Here are results for 15 molecules from ChEMBL document CHEMBL1139977, “Synthesis and RET protein kinase inhibitory activity of 3-arylureidobenzylidene-indolin-2-ones” (Bioorg Med Chem Lett, 2007).

Molecules are shown by their SMILES. Calls of active or inactive are those of the source. No cut-off for these calls is given here.

In one assay the test system is NIH3T3MEN2A. Description: Reversion of RET C634R mutant oncogene-transformed morphologic phenotype of mouse NIH3T3MEN2A cells at 10 uM after 72 hrs. The class given is functional, cell-based.
The nature of assay [1]: Antiproliferative activity against RET C634R mutant oncogene-transformed mouse NIH3T3MEN2A after 72 hrs. The class given is functional. In outline:
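Cells kept at 37 °C in 10% CO2 in DMEM. NIH3T3MEN2A were grown with 5% serum; parental NIH3T3 and NIH3T3H-RAS with 10% calf serum. Compounds were dissolved in DMSO and diluted in medium to 0.5% solvent final.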

Assay [2] deals with NIH3T3. Description: Antiproliferative activity against mouse NIH3T3 after 72 hrs. As to conditions: NIH3T3, 72 h.
The subject of assay [3] is NIH3T3. Description: Antiproliferative activity against H-RAS transformed mouse NIH3T3 cells after 72 hrs. The conditions noted are these: NIH3T3, 72 h.
Assay [4] deals with T1, Proto-oncogene tyrosine-protein kinase receptor Ret (Homo sapiens, UniProt P07949). The assay can be described thus: Inhibition of RET in mouse NIH3T3MEN2A cells. The class given is cell-based.
For assay [5], the target named is T1, Proto-oncogene tyrosine-protein kinase receptor Ret. Description: Inhibition of RET in mouse NIH3T3MEN2A cells up to 3 uM. In kind it is cell-based. In outline: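 NIH3T3MEN2A cells (DMEM with 5% serum, 37 °C, 10% CO2) were exposed to vehicle or a range of concentrations for 24 h, with DMSO at 0.5% final. Whole-cell lysates were Western blotted for Ret autophosphorylation with anti-pTyr (4G10) and anti-pRet-Tyr1062 antibodies, and Ret protein expression was also probed.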

T1 sequence (P07949 whole entry): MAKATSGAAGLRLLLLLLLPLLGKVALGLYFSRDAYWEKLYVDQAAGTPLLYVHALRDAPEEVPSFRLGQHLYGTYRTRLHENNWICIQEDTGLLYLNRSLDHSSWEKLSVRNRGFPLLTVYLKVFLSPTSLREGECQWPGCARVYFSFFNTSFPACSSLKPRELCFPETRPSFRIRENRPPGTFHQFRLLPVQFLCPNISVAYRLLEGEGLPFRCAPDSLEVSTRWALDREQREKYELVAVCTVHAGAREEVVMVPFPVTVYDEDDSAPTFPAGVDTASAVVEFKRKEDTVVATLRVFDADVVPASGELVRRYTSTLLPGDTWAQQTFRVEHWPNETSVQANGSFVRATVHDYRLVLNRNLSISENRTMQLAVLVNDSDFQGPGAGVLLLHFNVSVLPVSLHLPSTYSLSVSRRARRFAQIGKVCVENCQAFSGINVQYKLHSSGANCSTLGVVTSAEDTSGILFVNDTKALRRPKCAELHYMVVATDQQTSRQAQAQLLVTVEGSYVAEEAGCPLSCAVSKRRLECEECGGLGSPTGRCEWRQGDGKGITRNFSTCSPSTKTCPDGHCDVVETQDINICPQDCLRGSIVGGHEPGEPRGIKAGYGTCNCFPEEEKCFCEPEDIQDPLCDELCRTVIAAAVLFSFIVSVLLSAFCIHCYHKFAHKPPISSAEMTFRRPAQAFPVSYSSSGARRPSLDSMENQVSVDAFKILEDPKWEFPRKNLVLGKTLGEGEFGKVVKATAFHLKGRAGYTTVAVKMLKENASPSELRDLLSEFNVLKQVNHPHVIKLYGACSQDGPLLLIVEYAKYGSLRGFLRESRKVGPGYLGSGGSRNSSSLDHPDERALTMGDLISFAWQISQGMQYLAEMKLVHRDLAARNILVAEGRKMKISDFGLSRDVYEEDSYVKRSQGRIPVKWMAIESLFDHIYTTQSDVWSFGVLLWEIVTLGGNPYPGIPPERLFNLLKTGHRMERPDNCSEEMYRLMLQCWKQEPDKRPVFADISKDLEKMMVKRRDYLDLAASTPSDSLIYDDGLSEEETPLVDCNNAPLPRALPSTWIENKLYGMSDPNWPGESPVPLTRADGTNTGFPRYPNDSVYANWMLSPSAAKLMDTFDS

Regarding `COc1cc2c(cc1OC)/C(=C\c1ccc(O)cc1)C(=O)N2`, the outcome in the assay with NIH3T3MEN2A was Active. Also, the IC50 in assay [1] worked out at 3.6 µM; in the assay on NIH3T3 [2] it was 16.3 µM; in the assay with NIH3T3 [3] it was 19.7 µM; in assay [4], 0.17 µM.
With `COc1ccc(NC(=O)Nc2ccc(/C=C3/C(=O)Nc4cc(OC)c(OC)cc43)cc2)cc1`, the result in the assay on NIH3T3MEN2A was Active. Also, the IC50 in assay [1] was determined as 3.6 µM; in the assay on NIH3T3 [2] it was 14.7 µM; in the assay on NIH3T3 [3] it was 12.3 µM.
`COc1cc2c(cc1OC)N(C)C(=O)/C2=C/c1ccc(NC(=O)Nc2ccccc2)cc1`: the result in the assay with NIH3T3MEN2A was Active. For the same molecule, the IC50 in assay [1] turned out to be 4.1 µM; with NIH3T3 [2] it was 6.6 µM; with NIH3T3 [3], 5.4 µM. Moreover, the result in assay [5] was inactive.
Regarding `COc1cc2c(cc1OC)/C(=C\c1ccc(NC(=O)Nc3ccccc3)cc1)C(=O)N2`, in the assay on NIH3T3MEN2A, the outcome was Active. In addition, the results for the IC50 (in assay [1]; with NIH3T3 [2]; in the assay on NIH3T3 [3]) were 4.6 µM, 14 µM and 8.7 µM, respectively.
For `COc1cc2c(cc1OC)/C(=C\c1ccc(NC(=O)Nc3ccc(F)cc3)cc1)C(=O)N2`, in the assay on NIH3T3MEN2A, the result was inactive. The IC50 in assay [1] was found to be 6.1 µM.
`O=C(Nc1ccccc1)Nc1ccc(/C=C2\C(=O)Nc3ccccc32)cc1`: the outcome in the assay with NIH3T3MEN2A was inactive. In addition, the IC50 in assay [1] is more than 40 µM.
In the case of `O=C(Nc1ccccc1)Nc1ccc(/C=C2\C(=O)Nc3ccc(Cl)cc32)cc1`, the result in the assay on NIH3T3MEN2A was inactive. Moreover, the IC50 in assay [1] was more than 40 µM.
The matching figures for `O=C(Nc1ccccc1)Nc1ccc(/C=C2\C(=O)N(O)c3ccccc32)cc1`: “inactive” and 7.5 µM.
The matching figures for `COc1cc2c(cc1OC)/C(=C\c1ccc(NC(=O)Nc3ccncc3)cc1)C(=O)N2`: “inactive” and 4.7 µM.
For the molecule `COc1cc2c(cc1OC)/C(=C\c1ccc(C(=O)Nc3ccccc3)cc1)C(=O)N2`, the outcome in the assay on NIH3T3MEN2A was inactive. In assay [1], this molecule had an IC50 of 12.2 µM.
With `O=C(Nc1ccccc1)Nc1ccc(/C=C2/C(=O)Nc3ccccc32)cc1`, in the assay on NIH3T3MEN2A, the outcome was inactive. Besides, the IC50 in assay [1] is 10 µM.
For `COc1cc2c(cc1OC)/C(=C\c1ccc(NC(=O)Nc3ccc(N(C)C)cc3)cc1)C(=O)N2` the same measures were “inactive” and more than 40 µM.
In the case of `COc1cc2c(cc1OC)/C(=C\c1ccc(NC(=O)N3CCN(C)CC3)cc1)C(=O)N2`, in the assay on NIH3T3MEN2A, the result was Active. Also, the IC50 in assay [1] was 15.8 µM; in assay [4], more than 3 µM.
`COc1cc2c(cc1OC)/C(=C\c1ccc(NC(=O)Nc3ccc4c(c3)OCO4)cc1)C(=O)N2`: in the assay on NIH3T3MEN2A, the outcome was inactive. The IC50 in assay [1] was found to be 19.4 µM.
For `COc1cc2c(cc1OC)C(Cc1ccc(NC(=O)Nc3ccccc3)cc1)C(=O)N2` (stereo unspecified) the same measures were “inactive” and 21.5 µM.

As usually defined, the IC50 is the midpoint of a concentration-inhibition curve. High values mean a need for much substance, low ones inhibition by little substance.
